E-sel inducer – E-selectin induction in HUVECs, primary screen, imaging, HUVEC, immunofluorescence imaging, single point; activation, % at 7.58 µM; normalized: neutral wells 0, TNF-alpha wells 100; actives 0.37% (n = 260,000);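 active = mean E-selectin-positive cell signal at least 10% of the positive control, reached in at least 60% of replicates, without over 20% cell loss; inconclusive = no rule given, readout overlaps actives, possibly toxicity-flagged; inactive = the rest, including those meeting only one limit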
Target sequence (P16581 whole entry, looked up): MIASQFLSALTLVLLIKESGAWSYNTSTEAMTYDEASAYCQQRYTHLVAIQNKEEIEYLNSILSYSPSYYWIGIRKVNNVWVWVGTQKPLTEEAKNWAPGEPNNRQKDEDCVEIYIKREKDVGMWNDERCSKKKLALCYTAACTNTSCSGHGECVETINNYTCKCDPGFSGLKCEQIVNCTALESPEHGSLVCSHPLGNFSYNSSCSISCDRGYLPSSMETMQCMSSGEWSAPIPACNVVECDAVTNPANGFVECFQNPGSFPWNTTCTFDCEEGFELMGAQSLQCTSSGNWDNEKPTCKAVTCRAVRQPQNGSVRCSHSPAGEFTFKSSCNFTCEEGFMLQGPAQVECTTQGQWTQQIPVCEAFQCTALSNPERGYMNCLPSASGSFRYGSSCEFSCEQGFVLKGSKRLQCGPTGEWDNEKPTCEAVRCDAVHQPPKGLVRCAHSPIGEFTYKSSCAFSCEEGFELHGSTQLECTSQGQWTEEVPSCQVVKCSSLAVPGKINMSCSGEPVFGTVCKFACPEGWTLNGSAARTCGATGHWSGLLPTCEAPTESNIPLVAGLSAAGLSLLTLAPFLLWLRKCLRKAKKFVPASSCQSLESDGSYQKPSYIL
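Test system – human umbilical vein endothelial cells (HUVEC), E-selectin induction · Input – 3,000 HUVEC seeded per well · Buffer or medium – EGM-2, gelatin · Compound dosing – single-point compound dose · Detection – immunofluorescence imaging · Measure – percent E-selectin-positive cells · Controls – TNF-alpha high, DMSO low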
SIRT5 inh – SIRT5 desuccinylase inhibitors, primary screen, biochemical, fluorescence imaging, single point, set 5. Purified SirT5, succinyl-peptide AMC, trypsin-coupled fluorescence. actives 1.1% (n = 330,000). inhibition, % at 15 µM; in the data active = inhibition above about 15%; inconclusive = no clear call, values can overlap the other calls
DENV2 CPE – inhibitors of DENV2 cytopathic effect, primary screen, cell-based, plate reader, single concentration | DENV2-infected cells, cytopathic effect rescue | CPE inhibition, % at 9.99 µM | actives 1.7% (n = 350,000) | AID 651640, 2012; in the data active = CPE inhibition above about 20%, passing the limit was not always enough; inconclusive = no clear call, values can overlap the other calls; tested in BHK-21 cells
PglD DTNB – C. jejuni PglD acetyltransferase inhibitors, primary screen, biochemical, DTNB colorimetric, single point; UDP-N-acetylbacillosamine N-acetyltransferase PglD (Campylobacter jejuni); purified PglD enzyme, DTNB colorimetric CoA detection; inhibition, % at 12.5 µM; actives 0.098% (n = 360,000); AID 602405, 2012; in the data active = inhibition above about 16%, passing the limit was not always enough; inconclusive = no clear call, values can overlap the other calls
ERAP1 HTS inh – human ERAP1 aminopeptidase inhibitors, primary screen, biochemical, single point, plate reader; Endoplasmic reticulum aminopeptidase 1 (Homo sapiens), Q9NZ08; recombinant ERAP1, Leu-AMC fluorescence, 60 min; inhibition, % at 10.7 µM; actives 0.15% (n = 340,000); AID 652197, 2013;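 active = mean replicate inhibition of at least 30%, or all replicates individually reaching that 30% level; inactive = mean below 30% and not every replicate reaching it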
A number is an active result; - = inactive; ? = inconclusive; . = no result shown; ! = a repeat was not active. Most compounds without a hit are left out; they make up all but 2.5% or so of the library.

SMILES | E-sel inducer | SIRT5 inh | DENV2 CPE | PglD DTNB | ERAP1 HTS inh
COc1cccc(C(=O)OCCCN(C)C)c1 | . | 15 | - | . | -
CC(C)(C)OC(=O)NCCCCCNC(=O)c1nc[nH]c1C(=O)N1CCc2ccccc2C1 | - | . | - | - | -
Cc1c(OCC(=O)NCC2CCC(C(=O)O)CC2)ccc2c3c(c(=O)oc12)CCC3 (stereo unspecified) | . | - | - | - | -
Cc1ccc(NC(=O)c2ccc3c(c2)OCO3)cc1Cl | . | - | 22 | - | -
CC1C(=O)N(Cc2cn(CCC3OCCO3)nn2)CCS(=O)(=O)N1Cc1ccc(-c2cccc(N(C)C)c2)cc1 (stereo unspecified) | - | - | 21 | - | -
OCCNc1nc(Nc2ccccc2C(F)(F)F)nc(N2CCCC2)n1 | - | - | - | - | -
CNc1ccc(C(=O)c2ccccc2C(=O)O)cc1[N+](=O)[O-] | . | - | - | . | -
CCCNC(=O)N(C)C[C@H]1Oc2cc(C#CC(C)C)ccc2S(=O)(=O)N([C@H](C)CO)C[C@@H]1C | - | 19 | - | - | -
Cc1ccc(S(=O)(=O)N(C)C[C@@H]2OCCCC[C@H](C)Oc3ccc(NC(=O)NC4CCCCC4)cc3C(=O)N([C@H](C)CO)C[C@H]2C)cc1 | - | 16 | - | - | -
O=C(OCc1cn([C@H]2CN(C(=O)C3CCCCC3)[C@@H](c3ccccc3)C[C@@H]2O)nn1)c1ccccc1 | . | - | 24.9 | - | -
O=[N+]([O-])c1ccc(O)c(/C=N/n2cnc3ccccc32)c1 | . | - | 70 | - | -
COc1ccc(NC(=O)Nc2ccc3c(c2)C(=O)N([C@H](C)CO)C[C@H](C)[C@@H](CN(C)S(C)(=O)=O)O3)cc1 | - | - | 25.6! | - | -
C[C@H](CO)N1C[C@H](C)[C@@H](CN(C)C(=O)Nc2ccc(C(F)(F)F)cc2)OCCCC[C@H](C)Oc2ccc(NS(=O)(=O)c3ccc(F)cc3)cc2C1=O | . | - | 95 | - | -
COc1ccc(CCNC2CC(=O)N(N(C)C)C2=O)cc1OC (stereo unspecified) | . | - | - | - | -
O=C1[C@H]2[C@@H](C3CC3)N3C(=O)CN(CC4CC4)C(=O)[C@@]3(Cc3ccccc3)[C@H]2C(=O)N1c1ccccc1 | - | - | - | - | -
COc1cccc(NC(=O)Nc2ccc3c(c2)C(=O)N(C)C[C@H](OC)[C@@H](C)CN(CC2CC2)[C@@H](C)CO3)c1 | - | - | 22 | . | -
CCOC(=O)C1(Cc2cccc(OC)c2)CCCN(Cc2cc(C(C)C)n[nH]2)C1 (stereo unspecified) | 28 | - | - | - | -
C[C@H](CO)N1C[C@H](C)[C@@H](CN(C)Cc2ccc(Oc3ccccc3)cc2)Oc2c(NC(=O)c3ccc(-c4nccs4)cc3)cccc2C1=O | - | 16 | - | - | -
CCN1CCN(Cc2ccc(NC(=O)c3ccc(C)c(NC(=O)c4nccnc4N)c3)cc2C(F)(F)F)CC1 | - | . | ? | - | -
Cn1c(=N)n(CC(=O)c2ccc(Br)cc2)c2ccccc21 | . | - | 65.7 | . | -
N=c1c(C(=O)NCCN2CCOCC2)cc2c(=O)n3ccccc3nc2n1Cc1ccc(F)cc1 | . | - | - | - | -
O=S(=O)(c1ccc(F)cc1)N1CCCCN2[C@@H](CO)[C@@H](c3ccc(C#CC4CCCC4)cc3)[C@@H]2C1 | . | 23 | - | - | -
OC[C@@H]1[C@@H](c2ccccc2)C2(CN(CC3CC3)C2)N1Cc1ccc(F)cc1 | - | - | 23.4 | . | -
Cc1cc2c(=O)n(C)c(SCC(=O)Nc3ccc(F)cc3)nc2s1 | - | - | 37 | - | -
CCCN(C)C[C@H]1OCCCC[C@@H](C)Oc2ccc(NS(=O)(=O)c3ccc(OC)cc3)cc2C(=O)N([C@H](C)CO)C[C@H]1C | - | - | - | - | -
SMILES | E-sel inducer | SIRT5 inh | DENV2 CPE | PglD DTNB | ERAP1 HTS inh
COc1ccc(S(=O)(=O)Nc2ccc3c(c2)C(=O)N([C@@H](C)CO)C[C@H](C)[C@@H](CN(C)Cc2ccc(C(=O)O)cc2)OCCCC[C@H](C)O3)cc1 | - | - | 54.1 | - | -
N#CC(=Nc1cccc(F)c1)C1=C(O)c2ccccc2C1=O | - | - | 32 | . | -
CCn1nc(C)c(/C=N/NC(=O)c2ccc3c(c2)c(C)c(C)n3Cc2ccccc2)c1C | . | . | . | - | .
COc1ccc(SC[C@H](C)CN2CC[C@H](C)CCC2=O)cc1 | - | - | ? | - | -
COc1ccc(OCC(=O)N(Cc2sccc2C)C2CCS(=O)(=O)C2)cc1 (stereo unspecified) | - | - | - | - | -
C[C@@H]1CN([C@@H](C)CO)C(=O)Cc2cc(NS(=O)(=O)c3cn(C)cn3)ccc2O[C@H]1CN(C)Cc1ccc(C(=O)Nc2ccccc2N)cc1 | - | - | 107 | . | -
CCCN(C)C[C@@H]1Oc2cc(C#CCC(C)C)ccc2S(=O)(=O)N([C@H](C)CO)C[C@@H]1C | - | - | 34 | - | -
C[C@H](CO)N1C[C@H](C)[C@@H](CN(C)Cc2ccc(-c3ccccc3)cc2)Oc2ccc(NS(=O)(=O)c3cccs3)cc2CC1=O | - | 18 | - | - | -
Cc1nc2ccc(NC(=O)c3ccc([N+](=O)[O-])cc3)cc2[nH]1 | - | - | - | - | -
COc1ccc(NC(=O)N(C)C[C@@H]2OCCCC[C@@H](C)Oc3ccc(NC(=O)c4ccncc4)cc3C(=O)N([C@@H](C)CO)C[C@H]2C)cc1 | - | . | 41 | - | .
C[C@@H]1CCCCO[C@H](CN(C)C(=O)Cc2ccccc2)[C@@H](C)CN([C@@H](C)CO)C(=O)c2cc(NS(=O)(=O)c3cccs3)ccc2O1 | - | - | - | - | -
O=C(c1cccnc1)N1C[C@H]2[C@@H](c3ccccc31)[C@H](CO)N2C(=O)Nc1ccc(F)cc1 | - | - | 67 | - | -
C[C@@H]1CCCCO[C@H](CN(C)Cc2ccc(C(F)(F)F)cc2)[C@H](C)CN([C@H](C)CO)C(=O)c2cc(NS(=O)(=O)c3ccc(F)cc3)ccc2O1 | - | 17 | 30 | - | -
C[C@@H]1CN([C@@H](C)CO)C(=O)CCCn2cc(nn2)CO[C@@H]1CN(C)C(=O)Nc1cccc2ccccc12 | - | . | . | . | .
COc1ccc(-c2ccc3c(c2)[C@H]2[C@H](CCN2C(=O)c2cccc(F)c2)[C@H](CO)N3)cc1 | - | - | - | - | -
CN1C(=O)c2cc(NC(=O)c3ccc4c(c3)OCO4)ccc2OC[C@H]2O[C@H](CC(=O)O)CC[C@@H]21 | - | - | ? | - | .
C/C=C/c1ccc([C@@H]2[C@H](CO)N[C@@H]2CN(C)S(=O)(=O)c2ccccc2)cc1 | - | . | - | - | .
CCC(=O)Nc1ccc2c(c1)OC[C@@H](C)N(C(C)=O)C[C@H](C)[C@@H](OC)CN(C)C2=O | - | - | - | - | -
COc1ccc(OC(=O)N(C)C[C@@H]2OCc3cn(nn3)CCCC(=O)N([C@H](C)CO)C[C@H]2C)cc1 | - | - | - | - | -
COc1ccc2c3c(n(C)c2c1)[C@H](CO)N(C(=O)CN1CCOCC1)CC31CCN(Cc2ccncc2)CC1 | - | - | - | . | -
O=C(Cc1cccc(NC(=O)C2CCN(C(=O)C3CCCC3)CC2)c1)Nc1cccc(C(=O)N2CCCC2)c1 | - | . | - | - | .
CC(C)NC(=O)Nc1ccc2c(c1)C(=O)N([C@H](C)CO)C[C@H](C)[C@H](CN(C)C(=O)Nc1ccc3c(c1)OCO3)O2 | - | - | - | - | -
